ChEMBL document CHEMBL4257570, “Discovery and optimization of a novel series of pyrazolyltetrahydropyran N-type calcium channel (Cav 2.2) blockers for the treatment of pain” (Bioorg Med Chem Lett, 2018)
The source made the active and inactive calls.

Experiments:
[1] = Metabolic stability of human liver microsomes assessed as parent compound remaining after 10 mins; assay type: ADME, microsome; settings: read-out: Stability
[2] = Metabolic stability of rat liver microsomes assessed as parent compound remaining after 10 mins; assay type: ADME, microsome; settings: read-out: Stability
[3] = target: T1, Voltage-dependent N-type calcium channel subunit alpha-1B (Homo sapiens, UniProt Q00975); assay: Inhibition of Cav2.2 (unknown origin) expressed in HEK293 cells assessed as decrease in KCl depolarization-induced Ca2+ influx measured for 5 mins by fluorescence based FDSS assay; assay type: cell-based
Target sequence in this assay (Q00975 whole entry): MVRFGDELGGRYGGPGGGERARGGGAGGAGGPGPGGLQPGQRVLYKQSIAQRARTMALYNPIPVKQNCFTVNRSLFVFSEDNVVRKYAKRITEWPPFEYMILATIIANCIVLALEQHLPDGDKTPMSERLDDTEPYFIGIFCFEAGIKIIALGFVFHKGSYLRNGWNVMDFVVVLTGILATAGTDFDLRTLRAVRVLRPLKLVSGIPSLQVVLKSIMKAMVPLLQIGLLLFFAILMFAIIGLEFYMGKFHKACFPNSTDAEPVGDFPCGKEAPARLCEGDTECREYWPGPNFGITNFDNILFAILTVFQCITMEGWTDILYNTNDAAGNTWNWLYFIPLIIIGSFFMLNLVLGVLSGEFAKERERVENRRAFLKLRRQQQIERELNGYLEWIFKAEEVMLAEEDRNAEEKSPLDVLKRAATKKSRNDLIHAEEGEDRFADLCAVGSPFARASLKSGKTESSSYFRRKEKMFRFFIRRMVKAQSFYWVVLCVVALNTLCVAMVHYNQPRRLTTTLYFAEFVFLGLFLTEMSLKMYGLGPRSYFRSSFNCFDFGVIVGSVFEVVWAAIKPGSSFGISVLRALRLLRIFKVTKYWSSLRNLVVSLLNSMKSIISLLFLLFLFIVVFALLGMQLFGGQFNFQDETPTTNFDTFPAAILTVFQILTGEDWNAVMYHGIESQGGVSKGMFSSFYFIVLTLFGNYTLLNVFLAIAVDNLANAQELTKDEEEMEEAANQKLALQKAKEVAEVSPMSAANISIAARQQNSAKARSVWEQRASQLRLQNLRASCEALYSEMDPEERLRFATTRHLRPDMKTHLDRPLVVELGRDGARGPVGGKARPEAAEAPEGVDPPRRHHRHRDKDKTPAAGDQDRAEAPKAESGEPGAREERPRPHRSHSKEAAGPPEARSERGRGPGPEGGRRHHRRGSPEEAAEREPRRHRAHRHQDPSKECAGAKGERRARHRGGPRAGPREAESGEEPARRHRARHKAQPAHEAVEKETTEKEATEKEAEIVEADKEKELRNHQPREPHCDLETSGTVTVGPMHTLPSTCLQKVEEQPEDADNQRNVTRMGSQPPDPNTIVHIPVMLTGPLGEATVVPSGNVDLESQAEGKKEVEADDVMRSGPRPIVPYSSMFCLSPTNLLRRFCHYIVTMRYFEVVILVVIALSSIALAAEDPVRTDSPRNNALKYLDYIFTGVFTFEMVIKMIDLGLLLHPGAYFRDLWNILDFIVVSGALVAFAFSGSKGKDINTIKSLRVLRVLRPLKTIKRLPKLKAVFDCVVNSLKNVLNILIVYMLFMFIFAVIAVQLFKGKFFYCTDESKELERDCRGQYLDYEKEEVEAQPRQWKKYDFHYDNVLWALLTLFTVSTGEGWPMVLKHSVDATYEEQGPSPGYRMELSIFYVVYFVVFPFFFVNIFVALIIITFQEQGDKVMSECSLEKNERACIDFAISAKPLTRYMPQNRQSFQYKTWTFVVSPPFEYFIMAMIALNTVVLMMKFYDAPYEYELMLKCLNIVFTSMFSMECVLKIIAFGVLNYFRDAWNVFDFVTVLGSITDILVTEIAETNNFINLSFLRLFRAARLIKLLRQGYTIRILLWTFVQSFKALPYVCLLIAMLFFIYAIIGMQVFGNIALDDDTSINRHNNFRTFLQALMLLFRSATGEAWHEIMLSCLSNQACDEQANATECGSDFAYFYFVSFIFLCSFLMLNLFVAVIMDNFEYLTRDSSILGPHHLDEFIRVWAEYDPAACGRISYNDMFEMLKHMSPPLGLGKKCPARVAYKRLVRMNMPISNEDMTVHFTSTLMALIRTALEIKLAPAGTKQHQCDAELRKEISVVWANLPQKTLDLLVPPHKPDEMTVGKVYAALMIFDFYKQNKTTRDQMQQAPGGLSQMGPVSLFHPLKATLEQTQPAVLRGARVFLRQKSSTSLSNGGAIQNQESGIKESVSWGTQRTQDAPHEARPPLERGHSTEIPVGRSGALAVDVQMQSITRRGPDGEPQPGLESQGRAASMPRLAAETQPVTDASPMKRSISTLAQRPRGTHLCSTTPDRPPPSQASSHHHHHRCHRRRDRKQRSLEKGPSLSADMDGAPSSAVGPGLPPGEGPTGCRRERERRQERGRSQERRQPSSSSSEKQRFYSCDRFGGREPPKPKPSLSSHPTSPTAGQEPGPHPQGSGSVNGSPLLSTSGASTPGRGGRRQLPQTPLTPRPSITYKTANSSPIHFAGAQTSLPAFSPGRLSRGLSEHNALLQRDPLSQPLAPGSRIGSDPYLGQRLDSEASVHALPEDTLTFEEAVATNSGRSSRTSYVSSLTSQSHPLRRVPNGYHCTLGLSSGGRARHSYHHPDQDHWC

[4] = target: T1, Voltage-dependent N-type calcium channel subunit alpha-1B; assay: Inhibition of high frequency stimulation-induced Cav2.2 (unknown origin) expressed in HEK293 cells at -80 mV holding membrane potential by automated patch clamp assay; assay type: cell-based
Target sequence in this assay (Q00975 whole entry): as above

[5] = target: T1, Voltage-dependent N-type calcium channel subunit alpha-1B; assay: Inhibition of low frequency stimulation-induced Cav2.2 (unknown origin) expressed in HEK293 cells at -80 mV holding membrane potential by automated patch clamp assay; assay type: cell-based
Target sequence in this assay (Q00975 whole entry): as above

[6] = target: Voltage-gated inwardly rectifying potassium channel KCNH2 (Homo sapiens, UniProt Q12809); assay: Inhibition of human ERG
[7] = target: L-type calcium channel (Homo sapiens, UniProt O60840+Q01668+Q13698+Q13936); assay: Inhibition of L-type calcium channel (unknown origin) at 1 uM relative to control; assay type: protein assay
[8] = AUClast in rat at 10 mg/kg, po; assay type: ADME, organism-based; design: dose 10 mg/kg, time 0 - last, route oral; settings: in vivo
Procedure, shortened: (§1)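 Rat PK: oral and intravenous dosing of the same compound in 20% hydroxypropyl-β-cyclodextrin, at 10.0/2.0 or 6.0/1.2 mg/kg po/iv.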

[9] = Clearance in rat at 10 mg/kg, po or 2 mg/kg, iv; assay type: ADME, organism-based; settings: in vivo; procedure, shortened: as §1
[10] = Half life in rat at 2 mg/kg, iv; assay type: ADME, organism-based; settings: in vivo; procedure, shortened: as §1
[11] = Cmax in rat at 10 mg/kg, po; assay type: ADME, organism-based; design: dose 10 mg/kg, route oral; settings: in vivo; procedure, shortened: as §1
[12] = Volume of distribution at steady state in rat at 10 mg/kg, po or 2 mg/kg, iv; assay type: ADME, organism-based; settings: in vivo, read-out: Vdss; procedure, shortened: as §1
[13] = Oral bioavailability in rat at 10 mg/kg; assay type: ADME, organism-based; settings: in vivo; procedure, shortened: as §1
[14] = test system: Rattus norvegicus; assay: Antiinflammatory activity in rat model of complete Freund's adjuvant-induced inflammatory pain assessed as reduction in thermal hyperalgesia by measuring radiant heat latency at 30 mg/kg, po measured after 30 mins post dose; assay type: functional, organism-based
Procedure, shortened: (§2)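 CFA rats were confirmed thermally hypersensitive by radiant heat latency (75% cut-off) on test day. They were then dosed p.o. at 2.5 mL/kg with 30 mg/kg in 10% NMP/20% Solutol, or vehicle alone. Paw withdrawal latency to radiant heat was read at 30, 60, 120, 180 and 300 min post-dose. One-way ANOVA with Dunnett's post test.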

[15] = test system: Rattus norvegicus; assay: Antiinflammatory activity in rat model of complete Freund's adjuvant-induced inflammatory pain assessed as reduction in thermal hyperalgesia by measuring radiant heat latency at 30 mg/kg, po measured after 180 mins post dose; assay type: functional, organism-based; procedure, shortened: as §2
[16] = test system: Rattus norvegicus; assay: Antinociceptive activity in Sprague-Dawley rat model of CCI-induced neuropathic pain assessed as reduction in acetone-induced nocifensive response at 30 mg/kg, po measured after 3 hrs relative to control; assay type: functional
Procedure, shortened: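 CCI rats were given 30 mg/kg p.o. in 10% Solutol/20% HP-β-CD, or vehicle. Cold allodynia was scored as brisk hindpaw withdrawal to acetone applied to the affected paw, over five applications, before dosing and hourly for 3 h. Percent inhibition is relative to the time-zero responses. Two-way repeated-measures ANOVA with Bonferroni test.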

[17] = Plasma concentration in rat model of complete Freund's adjuvant-induced inflammatory painat 30 mg/kg, po after 2 hrs; assay type: ADME, organism-based
Procedure, shortened: (§3)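 In separate studies, drug levels in plasma, brain and spinal cord were measured in rats after a 30 mg/kg p.o. dose, sampled at 1 h or 2 h.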

[18] = Drug uptake in brain of rat model of complete Freund's adjuvant-induced inflammatory pain at 30 mg/kg, po after 2 hrs; assay type: ADME, organism-based; settings: read-out: Drug uptake; procedure, shortened: as §3
[19] = AUClast in rat at 6 mg/kg, po; assay type: ADME, organism-based; design: dose 6 mg/kg, route oral, time 0 - last; settings: in vivo; procedure, shortened: as §1
[20] = Clearance in rat at 6 mg/kg, po or 1.2 mg/kg, iv; assay type: ADME, organism-based; settings: in vivo; procedure, shortened: as §1
[21] = Half life in rat at 1.2 mg/kg, iv; assay type: ADME, organism-based; settings: in vivo; procedure, shortened: as §1
[22] = Cmax in rat at 6 mg/kg, po; assay type: ADME, organism-based; design: dose 6 mg/kg, route oral; settings: in vivo; procedure, shortened: as §1
[23] = Volume of distribution at steady state in rat at 6 mg/kg, po or 1.2 mg/kg, iv; assay type: ADME, organism-based; settings: in vivo, read-out: Vdss; procedure, shortened: as §1
[24] = Oral bioavailability in rat at 6 mg/kg; assay type: ADME, organism-based; settings: in vivo; procedure, shortened: as §1
[25] = Plasma concentration in rat model of complete Freund's adjuvant-induced inflammatory pain at 30 mg/kg, po after 1 hr; assay type: ADME, organism-based; procedure, shortened: as §3
[26] = Drug uptake in brain of rat model of complete Freund's adjuvant-induced inflammatory pain at 30 mg/kg, po after 1 hr; assay type: ADME, organism-based; settings: read-out: Drug uptake; procedure, shortened: as §3
[27] = Drug uptake in spinal cord of rat model of complete Freund's adjuvant-induced inflammatory pain at 30 mg/kg, po after 1 hr; assay type: ADME, organism-based; settings: read-out: Drug uptake; procedure, shortened: as §3
[28] = target: T1, Voltage-dependent N-type calcium channel subunit alpha-1B; assay: Inhibition of high frequency stimulation-induced Cav2.2 (unknown origin) expressed in HEK293 cells at 5 uM at -80 mV holding membrane potential by automated patch clamp assay relative to control; assay type: cell-based
Procedure, shortened: (§4)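 Automated whole-cell patch clamp (QPatch-HT) on HEK293 cells stably expressing Cav2.2. Each trial was the 4th train at each drug concentration. 60 μM CdCl2 set the 0% level, and vehicle-treated cells were used to correct for rundown.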
Target sequence in this assay (Q00975 whole entry, looked up): as the sequence (Q00975 whole entry) above

[29] = target: T1, Voltage-dependent N-type calcium channel subunit alpha-1B; assay: Inhibition of low frequency stimulation-induced Cav2.2 (unknown origin) expressed in HEK293 cells at 5 uM at -80 mV holding membrane potential by automated patch clamp assay relative to control; assay type: cell-based; procedure, shortened: as §4
Target sequence in this assay (Q00975 whole entry, looked up): as the sequence (Q00975 whole entry) above

Chain of Voltage-gated inwardly rectifying potassium channel KCNH2 (Q12809 whole entry): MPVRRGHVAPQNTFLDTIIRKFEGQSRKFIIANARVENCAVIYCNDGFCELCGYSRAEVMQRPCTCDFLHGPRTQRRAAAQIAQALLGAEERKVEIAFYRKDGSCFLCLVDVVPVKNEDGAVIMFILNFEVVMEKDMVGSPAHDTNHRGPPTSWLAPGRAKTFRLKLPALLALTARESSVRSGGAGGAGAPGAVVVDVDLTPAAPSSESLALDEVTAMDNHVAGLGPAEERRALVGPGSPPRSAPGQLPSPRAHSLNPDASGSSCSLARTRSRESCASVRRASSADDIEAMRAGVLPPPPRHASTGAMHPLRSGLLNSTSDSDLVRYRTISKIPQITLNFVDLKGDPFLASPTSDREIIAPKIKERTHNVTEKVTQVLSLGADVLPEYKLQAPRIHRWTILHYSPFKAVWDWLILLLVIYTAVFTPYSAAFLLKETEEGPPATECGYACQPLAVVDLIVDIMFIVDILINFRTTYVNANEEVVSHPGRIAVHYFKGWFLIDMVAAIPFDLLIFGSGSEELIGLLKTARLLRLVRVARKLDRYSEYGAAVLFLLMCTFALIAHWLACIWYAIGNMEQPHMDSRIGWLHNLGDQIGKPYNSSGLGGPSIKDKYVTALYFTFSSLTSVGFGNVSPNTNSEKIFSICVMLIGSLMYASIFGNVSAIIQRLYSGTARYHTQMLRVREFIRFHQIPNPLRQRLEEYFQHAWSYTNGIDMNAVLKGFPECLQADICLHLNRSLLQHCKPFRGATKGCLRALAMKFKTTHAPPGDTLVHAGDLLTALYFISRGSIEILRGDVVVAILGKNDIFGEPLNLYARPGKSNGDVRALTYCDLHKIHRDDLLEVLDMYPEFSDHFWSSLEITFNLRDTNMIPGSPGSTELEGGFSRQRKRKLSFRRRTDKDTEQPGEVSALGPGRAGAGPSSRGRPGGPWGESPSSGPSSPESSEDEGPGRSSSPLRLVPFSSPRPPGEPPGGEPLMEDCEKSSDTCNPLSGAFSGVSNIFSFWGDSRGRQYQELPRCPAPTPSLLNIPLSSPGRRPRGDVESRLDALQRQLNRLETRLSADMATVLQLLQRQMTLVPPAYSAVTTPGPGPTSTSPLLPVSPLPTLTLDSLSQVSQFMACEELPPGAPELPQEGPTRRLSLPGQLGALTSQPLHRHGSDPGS

COc1ccccc1-n1nc([C@H]2C[C@@H](C)O[C@@H](C)C2)cc1-c1ccc(Cl)cc1
remaining at 10 min [1]: 64%
remaining at 10 min [2]: 18%
IC50 [3]: 3 nM
IC50 [4]: 12 nM
IC50 [5]: 91 nM

CCN(CC)c1ccccc1-n1nc(C2CC(C)(C)OC(C)(C)C2)cc1-c1ccc(Cl)cc1
IC50 [3]: 1 nM
IC50 [4]: 100 nM
IC50 [5]: 590 nM

COc1ccccc1-n1nc(C2CC(C)(C)OC(C)(C)C2)cc1-c1ccc(Cl)cc1
remaining at 10 min [1]: 97%
remaining at 10 min [2]: 96%
IC50 [6]: 20000 nM
inhibition at 1 µM [7]: 0%
IC50 [3]: 1 nM
IC50 [4]: 16 nM
IC50 [5]: 24 nM
AUC(0-t) [8]: 1500 ng·h/mL
clearance [9]: 37 mL/min/kg
half-life [10]: 15.4 h
Cmax [11]: 127 ng/mL
Vd [12]: 33.3 L/kg
bioavailability [13]: 36%
Activity [14]: Active
Activity [15]: inactive
inhibition in vivo at 30 mg/kg [16]: 51%
concentration at 2 h [17]: 700 nM
concentration at 2 h [18]: 1200 nM

COc1ccccc1-n1nc(C2C[C@H](C)O[C@@H](C)C2)cc1-c1ccc(Cl)cc1 (relative stereo)
remaining at 10 min [1]: 40%
remaining at 10 min [2]: 14%
IC50 [3]: 2 nM

COc1ccccc1-n1nc(C2CC(C)(C)OC(C)(C)C2)cc1-c1csc(Cl)c1
IC50 [6]: 26000 nM
inhibition at 1 µM [7]: 12%
IC50 [3]: 6 nM
IC50 [4]: 28 nM
IC50 [5]: 62 nM
AUC(0-t) [19]: 2660 ng·h/mL
clearance [20]: 15.9 mL/min/kg
half-life [21]: 10.2 h
Cmax [22]: 369 ng/mL
Vd [23]: 10.2 L/kg
bioavailability [24]: 49%
Activity [14]: Active
Activity [15]: inactive
concentration at 1 h [25]: 1100 nM
concentration at 1 h [26]: 2200 nM
concentration at 1 h [27]: 1900 nM

COc1ccccc1-n1nc(C2CCOC(C)(C)C2)cc1-c1ccc(Cl)cc1 (stereo not given)
remaining at 10 min [1]: 98%
remaining at 10 min [2]: 21%
IC50 [3]: 2 nM
IC50 [4]: 55 nM
IC50 [5]: 150 nM

COc1ccccc1-n1nc(C2CC(C)(C)OC(C)(C)C2)cc1-c1ccc(C)nc1
IC50 [3]: 6 nM

COc1ccccc1-n1nc(C2CCOCC2)cc1-c1ccc(Cl)cc1
remaining at 10 min [1]: 75%
remaining at 10 min [2]: 8%
IC50 [3]: 30 nM

COc1ccccc1-n1nc(C2CC(C)(C)OC(C)(C)C2)cc1-c1ccc(C#N)cc1
IC50 [3]: 1 nM
IC50 [4]: 85 nM
IC50 [5]: 130 nM

COc1ccccc1-n1nc(C2=CC(C)(C)OC(C)(C)C2)cc1-c1ccc(Cl)cc1
remaining at 10 min [1]: 96%
remaining at 10 min [2]: 37%
IC50 [3]: 3 nM

COc1ccccc1-n1nc(C2CC(C)(C)OC(C)(C)C2)cc1-c1ccnc(Cl)c1
IC50 [4]: 250 nM
IC50 [5]: 740 nM

COc1ccccc1-n1nc([C@@H]2CCO[C@H](C(C)C)C2)cc1-c1ccc(Cl)cc1 (relative stereo)
remaining at 10 min [1]: 66%
remaining at 10 min [2]: 21%
IC50 [3]: 7 nM

CCOc1ccc(-c2cc(C3CC(C)(C)OC(C)(C)C3)nn2-c2ccccc2OC)cn1
IC50 [3]: 5 nM
IC50 [4]: 44 nM
IC50 [5]: 200 nM

COCCCc1cc(-c2ccc(Cl)cc2)n(-c2ccccc2OC)n1
remaining at 10 min [1]: 58%
remaining at 10 min [2]: 4%
inhibition [28]: 50%
inhibition [29]: 50%

CC1(C)CC(c2cc(-c3ccc(Cl)cc3)n(-c3ccccn3)n2)CC(C)(C)O1
IC50 [3]: 12 nM

CC1(C)CC(c2cc(-c3ccc(Cl)cc3)n(-c3ccncc3)n2)CC(C)(C)O1
IC50 [3]: 7 nM

COc1ccccc1-n1nc([C@@H]2CCO[C@@H](C(C)C)C2)cc1-c1ccc(Cl)cc1 (relative stereo)
remaining at 10 min [1]: 26%
remaining at 10 min [2]: 14%
IC50 [3]: 20 nM

CCOc1ccc(-c2cc(C3CC(C)(C)OC(C)(C)C3)nn2-c2ccccc2OC)cc1
IC50 [3]: 2 nM
IC50 [4]: 29 nM
IC50 [5]: 61 nM
